Assay outcomes deposited in PubChem by several laboratories.
This excerpt belongs to a sample that is enriched for hits.
Dynein transport – blocks dynein driven cargo transport along microtubules. z-score, hits read low. AID 1381. 3617.4 mouse cells, GR-EGFP nuclear translocation imaging; test concentration mostly 20 µM; stimulated with dexamethasone, 1 µM; active compounds read low. hit rate 0.47% among 220,000;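 active = plate z-score of nuclear minus cytoplasmic receptor signal below a set negative limit, without overly bright fluorescence or cell loss, cut at about -3.5 in these data, passing the limit was not always enough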;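 note: z-score of nuclear minus cytoplasmic ring GR-EGFP intensity difference per well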
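medium = tetracycline-free induction medium containing charcoal-stripped FBS | probe or stimulus = dexamethasone, 1.0 µM final | timing = 48 h induction, then 1 h compound, then 30 min agonist, 37 °C | detection = automated 10x imaging of fixed Hoechst-stained cells | read-out basis = nuclear versus cytoplasmic GR-EGFP signal, averaged per well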
CHOP UPR activ – activators of apoptotic arm of unfolded protein response (CHOP); CHO-CHOP luciferase reporter, UPR activation, luminescence; percent of tunicamycin response over DMSO baseline; activation, % at 10 µM; hit rate 0.34% among 330,000;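 active = at 10 µM dose, activation of 40% or more, normalized to positive control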;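 note: 100% = tunicamycin at 10 µg/mL and 0% = DMSO alone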
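assay system = CHO CHOP reporter cells | amount = 500 CHO-CHOP cells per well | buffer or medium = F12 with 10% FBS | incubation = 16-18 h cell attachment, then 6 h compound exposure, 37 °C | detection = luminescence read with Steady-Glo | read-out = percent activation relative to tunicamycin control | controls = tunicamycin high control, DMSO low control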
T cruzi inh – T. cruzi replication inhibition. inhibition, % (no concentration beside the values). AID 1885. hit rate 1.4% among 300,000. T. cruzi beta-gal in NIH3T3, luminescence, 90 h;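 active = mean inhibition across valid replicates above about 55%, limit read from the data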;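 note: signal also drops with host cell toxicity which is not excluded here; 0% = plate median of DMSO wells and 100% = zero luminescence signal; higher percent means less beta-gal luminescence so fewer parasites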
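Test system: β-gal T. cruzi (Tulahuen C4) inside NIH/3T3 cells / Quantity: 5,000 cells/well / Measured by: luminescence from GalScreen with 0.05% NP40, read after 60 min / Medium: DMEM plus 2% FBS / Measure: parasite load inhibition, % / Reagent: Tulahuen C4 trypomastigotes, 5000/well / Schedule: co-culture of at least 90 h after 3 h attachment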
Lmaj promast – reduces viability of Leishmania major promastigotes. hit rate 9% among 200,000. resazurin fluorescence viability. inhibition, % at 10 µM; in the data active = inhibition above about 50%;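 note: promastigotes grown with compound for 44 hours at 28 °C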
CHOP inh – CHOP inhibition in unfolded protein response; CHO-K1 CHOP-promoter luciferase, tunicamycin-induced, 15-18 h; inhibition, % at 10 µM; hit rate 3.8% among 220,000;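 active = compounds that reduced the stress-induced luciferase reporter signal by more than about 70% of percent inhibition, limit read from the data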;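 note: 0% = tunicamycin plus vehicle and 100% = wells without tunicamycin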
UPR XBP1 act – adaptive UPR (XBP1) activation. activation, % at 20 µM. CHO-XBP1 luciferase reporter, IRE1-XBP1 UPR activation, luminescence; percent of tunicamycin response, DMSO as zero. hit rate 0.33% among 330,000;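 active = versus positive control, 20 µM dose yields 30% or more activation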;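 note: 100% = tunicamycin at 10 µg/mL and 0% = DMSO only wells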
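Test system: CHO-XBP1 luciferase reporter cells | Buffer or medium: Serum-containing F12 medium, 10% FBS | Schedule: 6 h compound exposure at 37 °C, 5% CO2 | Detection: Steady-Glo luciferase glow luminescence, 10 min after reagent addition | Read-out basis: Activation, % of tunicamycin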
CHOP confirm – confirmation of CHOP induction inhibitors; shares compounds with CHOP inh; CHO-CHOP promoter luciferase reporter, tunicamycin-induced, luminescence; inhibition, % at 10 µM; hit rate 45% among 2,100; AID 504437;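 active = mean of three repeat readings of reporter signal inhibition above a set limit, cut at about 70% in these data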;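 note: 0% = tunicamycin plus vehicle and 100% = wells lacking tunicamycin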
Starred values were filed as active, the others as inactive; i = inactive; nt = no result shown.

SMILES | Dynein transport | CHOP UPR activ | T cruzi inh | Lmaj promast | CHOP inh | UPR XBP1 act | CHOP confirm
CC(C)(C)C(=O)Nc1ccc(-c2nc3ccccc3c(=O)o2)cc1 | -0.322 | -8.0 | -10.9 | -7.2 | 105.3* | -4.2 | 90.2*
O=C(N/N=C/c1cccc([N+](=O)[O-])c1)c1c[nH]c2ccccc12 | -0.444 | 5.5 | 15.8 | nt | -36.8 | 2.1 | nt
Cn1c(CSCc2ccc(F)cc2)nnc1SCC(=O)Nc1cccc(C(=O)O)c1 | 0.0687 | 0.6 | -7.6 | nt | 13.3 | 1.5 | nt
COc1ccccc1C(=O)NC(=O)CSc1nnnn1C | nt | 2.9 | nt | nt | nt | 4.0 | nt
C=CCOC(=O)C1=C(C)NC(SCC(=O)Nc2nccs2)=C(C#N)C1c1cccs1 (stereo unspecified) | -0.403 | -0.9 | 52.0 | 44.6 | 98.7* | -3.2 | 42.1
O=C(Nc1ccc(Oc2c(F)c(F)c(F)c(F)c2F)cc1)OC1CCN2Cc3ccccc3N=C12 (stereo unspecified) | 0.34 | 5.5 | 18.0 | nt | 100.2* | 9.1 | 125.4*
Clc1ccc2ncc(-c3nnnn3-c3ccccc3)c(-c3ccccc3)c2c1 | -0.0133 | -0.5 | 37.2 | 32.0 | 106.8* | 1.9 | 7.7
Cc1ccc(-n2c(=O)[nH]c3c(C(N)=O)nc(-c4ccc(C)o4)nc32)cc1 | 0.394 | 0.0 | 5.2 | 34.1 | 106.8* | -2.0 | 120.7*
Cn1c2ccccc2c2cc(/C=N/NC(=O)c3cc(O)cc(O)c3)ccc21 | nt | 3.0 | -9.5 | nt | nt | -3.4 | nt
COCCNC(=O)Cn1nc(-c2ccc(C)cc2)ccc1=O | nt | 0.3 | 9.2 | nt | nt | -3.4 | nt
CCc1ccc(Nc2cc(=O)n(C3CCCCC3)c(=O)[nH]2)cc1 | -1.01 | 0.2 | 9.8 | 5.2 | 105.5* | 2.5 | 49.3
Oc1ccc(Oc2ccc3c(C(F)(F)F)cc(C(F)(F)F)nc3n2)cc1 | -0.28 | 2.0 | 25.4 | 0.1 | 98.4* | -0.5 | 101.1*
O=C1CSC(=Nc2ccc(Cl)cc2)N1 | nt | 1.3 | -6.5 | nt | nt | -7.1 | nt
CCCN(C(=O)CSc1ncnc2sccc12)c1c(N)n(Cc2ccccc2)c(=O)[nH]c1=O | nt | -1.9 | nt | nt | nt | -0.1 | nt
CCOC(=O)c1cccc(NC(=O)CSc2nnc(COc3ccccc3C)o2)c1 | 0.674 | -1.3 | 15.4 | -7.9 | 107.6* | 0.0 | 12.0
CCOc1ccc(N2C(=O)/C(=C\c3ccc(O)c(OC)c3)S(=O)(=O)C2c2cccc([N+](=O)[O-])c2)cc1 (stereo unspecified) | -1.67 | 4.7 | -7.4 | 21.6 | 104.4* | 4.0 | 79.9*
O=C(Oc1ccc(Cl)c2cccnc12)N1CCOCC1 | -0.299 | -0.8 | -5.0 | -5.5 | 1.9 | -0.7 | nt
CC(C)=CCc1c(O)cc2oc3c(CC=C(C)C)c(O)c(O)c(CC=C(C)C)c3c(=O)c2c1O | -0.952 | 8.2 | 40.4 | nt | 97.1* | 1.6 | 120.0*
O=C(OC(C(=O)Nc1cccc(C(F)(F)F)c1)c1ccccc1)C1CCCCC1 (stereo unspecified) | -0.946 | nt | nt | 6.3 | 106.7* | nt | 33.0
C=CCn1c(SCC(=O)c2[nH]c(C)c(C(=O)OCC)c2C)nc2scc(-c3ccc(OC)cc3)c2c1=O | 0.0906 | nt | 12.0 | -3.4 | 64.5 | nt | nt
Cc1noc(C)c1S(=O)(=O)Nc1ccc(C(=O)N2CCN(c3cccc(Cl)c3)CC2)cc1 | -0.0613 | -1.2 | -7.5 | -5.1 | 33.6 | -1.9 | nt
Fc1cccc(/C=N/NC(=S)Nc2ccccc2Cl)c1 | -0.466 | 2.2 | 2.4 | -2.8 | 103.9* | -0.6 | -32.9
Cc1csc(N/N=C/c2ccc([N+](=O)[O-])cc2)n1 | nt | 7.0 | -9.8 | nt | nt | 0.2 | nt
COc1cc(OC)cc(C(=O)N[C@H](C(=O)Nc2nc(-c3ccc(OC)c(OC)c3)cs2)C(C)C)c1 | -0.112 | -0.4 | 21.0 | nt | 100.7* | 7.7 | 55.8
COc1ccc(/C=C2\SC(=S)N(CC(=O)NC3C=CS(=O)(=O)C3)C2=O)cc1 (stereo unspecified) | nt | -2.1 | -11.7 | nt | nt | -0.4 | nt
SMILES | Dynein transport | CHOP UPR activ | T cruzi inh | Lmaj promast | CHOP inh | UPR XBP1 act | CHOP confirm
CC(C)C(=O)N1CCC(CN=Cc2c(O)n(C3CCCCC3)c(=O)n(C3CCCCC3)c2=O)CC1 | -0.899 | nt | nt | 100.0* | 104.5* | nt | 118.3*
O=C(NNC(=O)C1CC=CCC1)c1ccccc1Cl (stereo unspecified) | nt | 2.0 | 13.4 | nt | nt | 1.0 | nt
Cc1ccccc1CNc1ccc(C(CC(N)=O)NC(=O)c2ccc(Br)cc2)cc1[N+](=O)[O-] (stereo unspecified) | 0.411 | 0.0 | 23.9 | nt | 103.2* | -0.1 | 24.3
CC1=NN(C(=S)Nc2ccccc2)C(c2ccccc2)C1 (stereo unspecified) | 1.76 | 2.9 | 12.4 | 14.5 | -2.1 | 1.1 | nt
Cc1cccc(N/N=C(\C=N\N)C(=O)c2ccc(Br)cc2)c1 | -0.478 | -0.5 | 8.4 | 13.5 | 103.4* | -3.0 | 35.1
C=CCn1cc(C(=O)NCCCN(CC)CC)c(=O)c2cc(S(=O)(=O)N3CCC(C)CC3)ccc21 | nt | 2.2 | 20.2 | nt | nt | -7.3 | nt
N#Cc1c(Nc2ccccc2)sc(C(=O)C2CC2)c1N | 1.12 | -0.8 | 17.6 | -3.6 | -1.8 | 6.9 | nt
CCOC(=O)Cc1cc(-c2ccc(O)cc2)nc2ccc3ccccc3c12 | 1.14 | 5.9 | 33.1 | 15.3 | 100.9* | 7.2 | 96.2*
N=C1/C(=C\c2coc3ccccc3c2=O)C(=O)N=C2SC(c3ccncc3)=NN12 | -0.143 | 1.8 | -13.0 | nt | 102.1* | -1.5 | -3.5
CN(c1ccccc1)C1CCCCC1NS(=O)(=O)c1ccc(Cl)cc1 (stereo unspecified) | 0.434 | -1.1 | 23.1 | 35.3 | 96.2* | -2.3 | 26.6
COc1c(CC=C(C)C)cc(C2CC(=O)c3c(O)cc(O)cc3O2)cc1CC=C(C)C (stereo unspecified) | 0.00974 | 12.9 | 31.9 | nt | 104.5* | 5.3 | 109.5*
O=C(/C=C/c1cccs1)N1CCCCC1 | 0.114 | 4.4 | -0.6 | 4.5 | -22.6 | 1.2 | nt
Cc1csc(=O)n1CC(=O)Nc1ccc(Cl)cc1F | nt | 1.5 | nt | nt | nt | 2.8 | nt
O=C(Cc1csc(Nc2nc(=S)[nH]c3ccccc23)n1)N1CCN(c2cccc(Cl)c2)CC1 | 2.11 | 0.9 | 26.7 | 10.0 | 102.8* | -5.7 | 37.7
Cn1nc(-c2ccccc2)cc1NC(=O)Nc1ccc(C(C)(C)C)cc1 | 0.953 | -1.2 | 22.3 | nt | 105.4* | -1.7 | 81.1*
COc1ccc(CCN2CC(C(=O)N(C)Cc3c(C)n[nH]c3C)CCC2=O)cc1 (stereo unspecified) | nt | -0.1 | -16.5 | nt | nt | -4.6 | nt
Cc1ccc(C)c(OCc2cc(C(=O)N(C)Cc3nccs3)no2)c1 | nt | 1.7 | -0.1 | nt | nt | 1.4 | nt
